Results on seven compounds are retold here after ChEMBL document CHEMBL3243957, “Synthesis and screening of 8-(4'-thiazolyl)purines” (J Med Chem, 1978).

Calls of active or inactive are those of the source. No cut-off for these calls is given here.

The subject of data set [1] is Lymphocyte. The experiment in a line: Immunopotentiation activity in human lymphocytes assessed as increase in cell proliferation at 1 to 100 ug/ml by [3H]thymidine incorporation assay in presence of mitogen phytohemagglutinin. It is filed as functional, cell-based. The method, boiled down:
(§1)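 Lymphocytes were cultured with compound at 1, 10 and 100 µg/mL, with or without a suboptimal concentration of the lectin mitogen phytohemagglutinin. Proliferation was read as tritiated thymidine incorporation.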
(In general: Incorporation of labelled thymidine or its analogues reports DNA synthesis.)

Data set [2] relates to Lymphocyte. As to the kind of experiment: Immunopotentiation activity in human lymphocytes assessed as increase in cell proliferation at 1 to 100 ug/ml by [3H]thymidine incorporation assay in absence of mitogen phytohemagglutinin. It is filed as functional, cell-based. The method, boiled down:
as §1

The subject of data set [3] is Lymphocyte. The experiment in a line: Inhibition of phytohemagglutinin-induced human lymphocytes proliferation at 100 ug/ml by [3H]thymidine incorporation assay. It is filed as functional, cell-based. The method, boiled down:
as §1

The subject of another data set is L1210. The experiment in a line: Antitumor activity against mouse L1210 cells allografted in mouse assessed as increase in host survival time at 125 mg/kg administered qd for 6 days relative to control. It is filed as functional. The method, boiled down: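 L1210 mouse leukemia in mice, dosed daily (qd) over a 1 to 125 mg/kg range. Read-out was survival time of treated versus control mice, given as % T/C. Procedure follows previously described methods.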

In data set [4] the test system is Mus musculus. As to the kind of experiment: Toxicity in mouse L1210 cells allografted mouse up to 500 mg/kg administered qd for 5 days. It is filed as organism-based. Also on record: dose 500 mg/kg. The following applies: in vivo, 120 h.
Data set [5] has as its system Mus musculus. As to the kind of experiment: Antitumor activity against mouse S180J cells allografted in CD-1 mouse assessed as tumor regression at 32 mg/kg, ip administered six times in consecutive days starting a day after tumor cell inoculation measured 42 days after start of drug treatment. It is filed as functional, organism-based. Also on record: dose 32 mg/kg. The method, boiled down: (§2)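 Female CD-1 mice, in groups of six, were inoculated with 7.5 × 10^5 tumor cells. Starting the day after inoculation, the agent was given ip as a carboxymethylcellulose suspension in saline, once daily for six consecutive days, at different dosages.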

Data set [6] concerns Mus musculus. The experiment in a line: Antitumor activity against mouse S180J cells allografted in CD-1 mouse assessed as tumor regression at 16 mg/kg, ip administered six times in consecutive days starting a day after tumor cell inoculation measured 42 days after start of drug treatment. It is filed as functional, organism-based. Also on record: dose 16 mg/kg. The gist of the method: as §2

In data set [7] the test system is Mus musculus. The experiment in a line: Antitumor activity against mouse S180J cells allografted in CD-1 mouse assessed as tumor regression at 4 mg/kg, ip administered six times in consecutive days starting a day after tumor cell inoculation measured 42 days after start of drug treatment. It is filed as functional, organism-based. Also on record: dose 4 mg/kg. The gist of the method:
as §2

The subject of data set [8] is Mus musculus. As to the kind of experiment: Antitumor activity against mouse S180J cells allografted in CD-1 mouse assessed as tumor regression at 1 mg/kg, ip administered six times in consecutive days starting a day after tumor cell inoculation measured 42 days after start of drug treatment. It is filed as functional, organism-based. Also on record: dose 1 mg/kg. The method, boiled down:
as §2

Data set [9] concerns Mus musculus. As to the kind of experiment: Antitumor activity against AKR mouse leukemia assessed as increase in survival time at 0.2 to 20 mg/kg, ip. It is filed as functional, organism-based. The gist of the method: (§3)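 AKR leukemia-bearing mice were dosed at 0.2, 2.0 and 20 mg/kg, each given by intraperitoneal, oral or subcutaneous routes. The read-out was increase in survival time.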

Data set [10] deals with Mus musculus. As to the kind of experiment: Antitumor activity against AKR mouse leukemia assessed as increase in survival time at 0.2 to 20 mg/kg, po. It is filed as functional, organism-based. The gist of the method: as §3
The test system of data set [11] is Mus musculus. As to the kind of experiment: Antitumor activity against AKR mouse leukemia assessed as increase in survival time at 0.2 to 20 mg/kg, sc. It is filed as functional, organism-based. The method, boiled down: as §3
Data set [12] has as its system Mus musculus. As to the kind of experiment: Antitumor activity against mouse S180J cells allografted in ip dosed CD-1 mouse assessed as tumor regression administered six times in consecutive days starting a day after tumor cell inoculation measured 42 days after start of drug treatment. It is filed as functional, organism-based. The method, boiled down:
as §2

Data set [13] deals with Mus musculus. As to the kind of experiment: Antitumor activity against mouse S180J cells allografted in CD-1 mouse assessed as tumor regression at 10 to 100 mg/kg, ip administered six times in consecutive days starting day after tumor cell inoculation measured 42 days after start of drug treatment. It is filed as functional, organism-based. The gist of the method: as §2

Data set [14] has as its system Mus musculus. As to the kind of experiment: Antitumor activity against mouse S180J cells allografted in CD-1 mouse assessed as tumor regression at 30 mg/kg, ip administered six times in consecutive days starting a day after tumor cell inoculation measured 42 days after start of drug treatment. It is filed as functional, organism-based. Also on record: dose 30 mg/kg. The method, boiled down: as §2

In data set [15] the test system is Human alphaherpesvirus 1. The experiment in a line: Antiviral activity against HSV-1 infected in african green monkey Vero cells assessed as inhibition of viral replication at 100 ug/ml (reference value: 2.7 x 10^5 PFU/ml). It is filed as functional.
Data set [16] has as its system Human alphaherpesvirus 1. As to the kind of experiment: Antiviral activity against HSV-1 infected in african green monkey Vero cells assessed as inhibition of viral replication at 10 ug/ml (reference value: 2.7 x 10^5 PFU/ml). It is filed as functional.
Data set [17] deals with Human alphaherpesvirus 1. The experiment in a line: Antiviral activity against HSV-1 infected in african green monkey Vero cells assessed as inhibition of viral replication at 1 ug/ml (reference value: 2.7 x 10^5 PFU/ml). It is filed as functional.
The test system of data set [18] is Human alphaherpesvirus 1. As to the kind of experiment: Antiviral activity against HSV-1 infected in african green monkey Vero cells assessed as inhibition of viral replication at 100 ug/ml (reference value: 1.2 x 10^6 PFU/ml). It is filed as functional.
Data set [19] has as its system Human alphaherpesvirus 1. As to the kind of experiment: Antiviral activity against HSV-1 infected in african green monkey Vero cells assessed as inhibition of viral replication at 10 ug/ml (reference value: 1.2 x 10^6 PFU/ml). It is filed as functional.
Data set [20] has as its system Human alphaherpesvirus 1. The experiment in a line: Antiviral activity against HSV-1 infected in african green monkey Vero cells assessed as inhibition of viral replication at 1 ug/ml (reference value: 1.2 x 10^6 PFU/ml). It is filed as functional.
The test system of data set [21] is Mus musculus. The experiment in a line: Antitumor activity against mouse S180J cells allografted in CD-1 mouse assessed as tumor regression at 100 mg/kg, ip administered six times in consecutive days starting a day after tumor cell inoculation measured 42 days after start of drug treatment. It is filed as functional, organism-based. Also on record: dose 100 mg/kg. The method, boiled down:
as §2

As for `Oc1ncnc2[nH]c(-c3cscn3)nc12`, the result with Lymphocyte [1] and in the data set with Lymphocyte [2] was inactive. In addition, the inhibition entry with Lymphocyte [3] was “Active”.
On to `ONc1ncnc2[nH]c(-c3cscn3)nc12`, for which the T/C in the data set with L1210 is listed as 129%. The Activity entry with Mus musculus [4] is reported as “Non-toxic”.
On to `Sc1ncnc2[nH]c(-c3cscn3)nc12`, for which the inhibition entry in the data set on Mus musculus [5], in the data set with Mus musculus [6], in the data set with Mus musculus [7] and with Mus musculus [8] was “inactive” in each case. Also, the result in the data set on Mus musculus [9], in the data set with Mus musculus [10], in the data set on Mus musculus [11], with Lymphocyte [1] and in the data set with Lymphocyte [2] was inactive. Moreover, the inhibition result in the data set with Mus musculus [12] and in the data set on Lymphocyte [3] was “Active” in each case.
Take `c1ncc2nc(-c3cscn3)[nH]c2n1`: the result in the data set on Lymphocyte [1] and with Lymphocyte [2] was inactive. For the same compound, the inhibition entry in the data set on Mus musculus [13] is “inactive”. For the same compound, the inhibition entry with Lymphocyte [3] is “Active”.
In the case of `Nc1ncnc2[nH]c(-c3cscn3)nc12`, the inhibition entry in the data set with Mus musculus [14] and in the data set with Mus musculus [13] was “inactive” each time. Besides, the PFU/ml is 920000 in the data set with Human alphaherpesvirus 1 [15], 850000 with Human alphaherpesvirus 1 [16] and 320000 in the data set with Human alphaherpesvirus 1 [17]. For the same compound, the outcome in the data set on Lymphocyte [1] and in the data set with Lymphocyte [2] was inactive. Moreover, in the data set with Lymphocyte [3], the inhibition result was “Active”.
As for `Clc1ncnc2[nH]c(-c3cscn3)nc12`, the PFU/ml in the data set with Human alphaherpesvirus 1 [18] was determined as 2200000; in the data set with Human alphaherpesvirus 1 [19] it was 2500000; in the data set with Human alphaherpesvirus 1 [20], 4000000. Besides, the result in the data set with Lymphocyte [1] and in the data set with Lymphocyte [2] was inactive. Moreover, the inhibition result with Lymphocyte [3] is “Active”.
As for `Nc1nc(S)c2nc(-c3cscn3)[nH]c2n1`, the inhibition result in the data set on Mus musculus [14] and in the data set with Mus musculus [21] was “inactive” in each case. For the same compound, the PFU/ml in the data set on Human alphaherpesvirus 1 [18] is 820000; in the data set with Human alphaherpesvirus 1 [19], 5300000; in the data set with Human alphaherpesvirus 1 [20] it was 3500000. The outcome in the data set on Lymphocyte [1] and in the data set with Lymphocyte [2] was inactive. The inhibition result in the data set with Mus musculus [12] and in the data set with Lymphocyte [3] was “Active” in each case.

The term T/C denotes the result in the treated group divided by that in the control group, in per cent.
